# Measurements as given in ChEMBL document CHEMBL4689842, “EUbOPEN Chemogenomics Library wave 1” (2021).
# Where “and” joins values, the source holds several entries; their conditions need not be identical. Equal values may be shown once.
# System: Fibroblast
# Test: Multiplex assay against human fibroblast
# Assay type: toxicity, cell-based
# In short: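 On a CQ1 microscope at 37°C and 5% CO2, live cells were imaged after compound addition. They had been stained at seeding with Hoechst33342, BioTracker Green Microtubule Cytoskeleton Dye, MitoTracker Red and Annexin V Alexa Fluor 680. CellPathfinder machine-learning gating assigned cells to Hoechst high-intensity objects or normal cells, normal cells to healthy, pyknosed or fragmented nuclei, and pyknosed cells to mitotic or apoptotic. Tubulin, mitochondrial-mass and membrane-permeability phenotypes are per cents of healthy-nucleus cells.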
# [1] = 12 h, 1 µM, compound concentration 1 uM, replicate 1
# [2] = 12 h, 1 µM, compound concentration 1 uM, replicate 2
# [3] = 12 h, 10 µM, compound concentration 10 uM, replicate 1
# [4] = 12 h, 10 µM, compound concentration 10 uM, replicate 2
# [5] = 24 h, 1 µM, compound concentration 1 uM, replicate 1
# [6] = 24 h, 1 µM, compound concentration 1 uM, replicate 2
# [7] = 24 h, 10 µM, compound concentration 10 uM, replicate 1
# [8] = 24 h, 10 µM, compound concentration 10 uM, replicate 2
# [9] = 48 h, 10 µM, compound concentration 10 uM, replicate 1
# [10] = 48 h, 10 µM, compound concentration 10 uM, replicate 2
# [11] = 48 h, 1 µM, compound concentration 1 uM, replicate 1
# [12] = 48 h, 1 µM, compound concentration 1 uM, replicate 2
compound,measurement,setting,value
NC(=O)Nc1cc(-c2cccc(F)c2)sc1C(=O)N[C@H]1CCCNC1 [AZD-7762],Population Apoptotic (%),[1],69%
same,Population Fragmented Nuclei (%),[1],20%
same,Population Healthy Nuclei (%),[1],62%
same,Population Hoechst High Intensity Objects (%),[1],14%
same,Population Membrane Permeable-Phenotype (%),[1],8%
same,Population Mitochondria Different-Phenotype (%),[1],0%
same,Population Mitotic Cells (%),[1],30%
same,Population Normal (%),[1],85%
same,Population Pyknosed Nuclei (%),[1],17%
same,Population Tubulin-Different-Phenotype (%),[1],1%
same,Total Cell Count,[1],226
same,Population Apoptotic (%),[2],60%
same,Population Fragmented Nuclei (%),[2],42%
same,Population Healthy Nuclei (%),[2],49%
same,Population Hoechst High Intensity Objects (%),[2],29%
same,Population Membrane Permeable-Phenotype (%),[2],16%
same,Population Mitochondria Different-Phenotype (%),[2],3%
same,Population Mitotic Cells (%),[2],40%
same,Population Normal (%),[2],70%
same,Population Pyknosed Nuclei (%),[2],8%
same,Population Tubulin-Different-Phenotype (%),[2],13%
same,Total Cell Count,[2],87
same,Population Apoptotic (%),[3],73% and 68%
same,Population Fragmented Nuclei (%),[3],47% and 34%
same,Population Healthy Nuclei (%),[3],35% and 51%
same,Population Hoechst High Intensity Objects (%),[3],16% and 18%
same,Population Membrane Permeable-Phenotype (%),[3],6% and 7%
same,Population Mitochondria Different-Phenotype (%),[3],3%
same,Population Mitotic Cells (%),[3],26% and 31%
same,Population Normal (%),[3],83% and 81%
same,Population Pyknosed Nuclei (%),[3],17% and 14%
same,Total Cell Count,[3],106 and 295
same,Population Apoptotic (%),[4],46% and 44%
same,Population Fragmented Nuclei (%),[4],22% and 60%
same,Population Healthy Nuclei (%),[4],25% and 27%
same,Population Membrane Permeable-Phenotype (%),[4],21% and 20%
same,Population Mitotic Cells (%),[4],53% and 55%
same,Population Normal (%),[4],94% and 67%
same,Population Tubulin-Different-Phenotype (%),[4],21% and 35%
same,Total Cell Count,[4],79 and 110
same,Population Apoptotic (%),[5],61%
same,Population Fragmented Nuclei (%),[5],25%
same,Population Healthy Nuclei (%),[5],62%
same,Population Hoechst High Intensity Objects (%),[5],14%
same,Population Membrane Permeable-Phenotype (%),[5],11%
same,Population Mitochondria Different-Phenotype (%),[5],1%
same,Population Mitotic Cells (%),[5],38%
same,Population Normal (%),[5],85%
same,Population Pyknosed Nuclei (%),[5],12%
same,Population Tubulin-Different-Phenotype (%),[5],2%
same,Total Cell Count,[5],238
same,Population Apoptotic (%),[6],0%
same,Population Fragmented Nuclei (%),[6],40%
same,Population Healthy Nuclei (%),[6],60%
same,Population Hoechst High Intensity Objects (%),[6],26%
same,Population Membrane Permeable-Phenotype (%),[6],10%
same,Population Mitochondria Different-Phenotype (%),[6],0%
same,Population Mitotic Cells (%),[6],0%
same,Population Normal (%),[6],73%
same,Population Pyknosed Nuclei (%),[6],0%
same,Population Tubulin-Different-Phenotype (%),[6],10%
same,Total Cell Count,[6],68
same,Population Apoptotic (%),[7],37% and 82%
same,Population Fragmented Nuclei (%),[7],47% and 41%
same,Population Healthy Nuclei (%),[7],44% and 47%
same,Population Hoechst High Intensity Objects (%),[7],27% and 14%
same,Population Mitochondria Different-Phenotype (%),[7],4% and 0%
same,Population Normal (%),[7],72% and 85%
same,Population Pyknosed Nuclei (%),[7],8% and 10%
same,Total Cell Count,[7],129 and 316
same,Population Apoptotic (%),[8],57% and 92%
same,Population Healthy Nuclei (%),[8],32% and 16%
same,Population Hoechst High Intensity Objects (%),[8],29% and 20%
same,Population Membrane Permeable-Phenotype (%),[8],100%
same,Population Normal (%),[8],70% and 80%
same,Population Pyknosed Nuclei (%),[8],66%
same,Total Cell Count,[8],115 and 75
same,Population Apoptotic (%),[9],25%
same,Population Fragmented Nuclei (%),[9],59%
same,Population Healthy Nuclei (%),[9],36%
same,Population Hoechst High Intensity Objects (%),[9],31%
same,Population Membrane Permeable-Phenotype (%),[9],17%
same,Population Mitochondria Different-Phenotype (%),[9],4%
same,Population Mitotic Cells (%),[9],75%
same,Population Normal (%),[9],68%
same,Population Pyknosed Nuclei (%),[9],3%
same,Population Tubulin-Different-Phenotype (%),[9],24%
same,Total Cell Count,[9],162
same,Population Apoptotic (%),[10],100%
same,Population Healthy Nuclei (%),[10],37%
same,Population Hoechst High Intensity Objects (%),[10],13%
same,Population Mitochondria Different-Phenotype (%),[10],2%
same,Population Mitotic Cells (%),[10],0%
same,Population Normal (%),[10],86%
same,Population Pyknosed Nuclei (%),[10],2%
same,Population Tubulin-Different-Phenotype (%),[10],14%
same,Total Cell Count,[10],126
CN(C)C(=O)N[C@H]1CC[C@H](CCN2CCN(c3cccc(Cl)c3Cl)CC2)CC1.Cl [CARIPRAZINE HYDROCHLORIDE],Population Apoptotic (%),[1],65%
same,Population Fragmented Nuclei (%),[1],15%
same,Population Healthy Nuclei (%),[1],51%
same,Population Hoechst High Intensity Objects (%),[1],6%
same,Population Membrane Permeable-Phenotype (%),[1],32%
same,Population Mitochondria Different-Phenotype (%),[1],10%
same,Population Mitotic Cells (%),[1],34%
same,Population Normal (%),[1],93%
same,Population Pyknosed Nuclei (%),[1],33%
same,Population Tubulin-Different-Phenotype (%),[1],45%
same,Total Cell Count,[1],83
same,Population Apoptotic (%),[2],60%
same,Population Fragmented Nuclei (%),[2],7%
same,Population Healthy Nuclei (%),[2],84%
same,Population Membrane Permeable-Phenotype (%),[2],6%
same,Population Mitochondria Different-Phenotype (%),[2],29%
same,Population Mitotic Cells (%),[2],40%
same,Population Pyknosed Nuclei (%),[2],8%
same,Population Tubulin-Different-Phenotype (%),[2],22%
same,Total Cell Count,[2],61
same,Population Apoptotic (%),[3],71%
same,Population Fragmented Nuclei (%),[3],26%
same,Population Healthy Nuclei (%),[3],38%
same,Population Hoechst High Intensity Objects (%),[3],16%
same,Population Membrane Permeable-Phenotype (%),[3],16%
same,Population Mitochondria Different-Phenotype (%),[3],28%
same,Population Mitotic Cells (%),[3],28%
same,Population Normal (%),[3],83%
same,Population Pyknosed Nuclei (%),[3],34%
same,Population Tubulin-Different-Phenotype (%),[3],92%
same,Total Cell Count,[3],155
same,Population Apoptotic (%),[4],36%
same,Population Fragmented Nuclei (%),[4],17%
same,Population Healthy Nuclei (%),[4],57%
same,Population Hoechst High Intensity Objects (%),[4],3%
same,Population Membrane Permeable-Phenotype (%),[4],47%
same,Population Mitochondria Different-Phenotype (%),[4],95%
same,Population Mitotic Cells (%),[4],63%
same,Population Normal (%),[4],96%
same,Population Pyknosed Nuclei (%),[4],25%
same,Population Tubulin-Different-Phenotype (%),[4],95%
same,Total Cell Count,[4],79
same,Population Apoptotic (%),[5],72%
same,Population Fragmented Nuclei (%),[5],21%
same,Population Healthy Nuclei (%),[5],49%
same,Population Hoechst High Intensity Objects (%),[5],10%
same,Population Membrane Permeable-Phenotype (%),[5],21%
same,Population Mitochondria Different-Phenotype (%),[5],11%
same,Population Mitotic Cells (%),[5],28%
same,Population Normal (%),[5],89%
same,Population Pyknosed Nuclei (%),[5],29%
same,Population Tubulin-Different-Phenotype (%),[5],45%
same,Total Cell Count,[5],95
same,Population Apoptotic (%),[6],66%
same,Population Fragmented Nuclei (%),[6],6%
same,Population Healthy Nuclei (%),[6],84%
same,Population Hoechst High Intensity Objects (%),[6],4%
same,Population Membrane Permeable-Phenotype (%),[6],7%
same,Population Mitochondria Different-Phenotype (%),[6],22%
same,Population Mitotic Cells (%),[6],33%
same,Population Normal (%),[6],95%
same,Population Pyknosed Nuclei (%),[6],9%
same,Population Tubulin-Different-Phenotype (%),[6],14%
same,Total Cell Count,[6],67
same,Population Apoptotic (%),[7],70%
same,Population Fragmented Nuclei (%),[7],23%
same,Population Healthy Nuclei (%),[7],54%
same,Population Hoechst High Intensity Objects (%),[7],18%
same,Population Membrane Permeable-Phenotype (%),[7],17%
same,Population Mitochondria Different-Phenotype (%),[7],36%
same,Population Mitotic Cells (%),[7],29%
same,Population Normal (%),[7],81%
same,Population Pyknosed Nuclei (%),[7],21%
same,Population Tubulin-Different-Phenotype (%),[7],82%
same,Total Cell Count,[7],190
same,Population Apoptotic (%),[8],94%
same,Population Healthy Nuclei (%),[8],55%
same,Population Hoechst High Intensity Objects (%),[8],3%
same,Population Membrane Permeable-Phenotype (%),[8],42%
same,Population Mitochondria Different-Phenotype (%),[8],95%
same,Population Mitotic Cells (%),[8],5%
same,Population Normal (%),[8],96%
same,Population Pyknosed Nuclei (%),[8],20%
same,Population Tubulin-Different-Phenotype (%),[8],95%
same,Total Cell Count,[8],87
same,Population Apoptotic (%),[11],65%
same,Population Fragmented Nuclei (%),[11],35%
same,Population Healthy Nuclei (%),[11],46%
same,Population Hoechst High Intensity Objects (%),[11],7%
same,Population Membrane Permeable-Phenotype (%),[11],20%
same,Population Mitochondria Different-Phenotype (%),[11],4%
same,Population Mitotic Cells (%),[11],35%
same,Population Normal (%),[11],92%
same,Population Pyknosed Nuclei (%),[11],18%
same,Population Tubulin-Different-Phenotype (%),[11],56%
same,Total Cell Count,[11],117
same,Population Apoptotic (%),[12],60%
same,Population Fragmented Nuclei (%),[12],25%
same,Population Healthy Nuclei (%),[12],69%
same,Population Hoechst High Intensity Objects (%),[12],11%
same,Population Membrane Permeable-Phenotype (%),[12],7%
same,Population Mitochondria Different-Phenotype (%),[12],3%
same,Population Mitotic Cells (%),[12],40%
same,Population Normal (%),[12],88%
same,Population Pyknosed Nuclei (%),[12],5%
same,Population Tubulin-Different-Phenotype (%),[12],38%
same,Total Cell Count,[12],103
same,Population Apoptotic (%),[9],80%
same,Population Fragmented Nuclei (%),[9],37%
same,Population Healthy Nuclei (%),[9],53%
same,Population Hoechst High Intensity Objects (%),[9],31%
same,Population Membrane Permeable-Phenotype (%),[9],10%
same,Population Mitochondria Different-Phenotype (%),[9],20%
same,Population Mitotic Cells (%),[9],20%
same,Population Normal (%),[9],68%
same,Population Pyknosed Nuclei (%),[9],9%
same,Population Tubulin-Different-Phenotype (%),[9],81%
same,Total Cell Count,[9],235
same,Population Apoptotic (%),[10],33%
same,Population Fragmented Nuclei (%),[10],33%
same,Population Healthy Nuclei (%),[10],63%
same,Population Hoechst High Intensity Objects (%),[10],32%
same,Population Membrane Permeable-Phenotype (%),[10],7%
same,Population Mitochondria Different-Phenotype (%),[10],12%
same,Population Mitotic Cells (%),[10],66%
same,Population Normal (%),[10],67%
same,Population Pyknosed Nuclei (%),[10],2%
same,Population Tubulin-Different-Phenotype (%),[10],85%
same,Total Cell Count,[10],162
